Measured values from ChEMBL document CHEMBL1126033, “C-terminal modifications of nonpeptide renin inhibitors: improved oral bioavailability via modification of physicochemical properties” (J Med Chem, 1992).

Experiments:
[1] = Bioavailability in monkey (i.d. dosing); assay type: ADME, organism-based; conditions: in vivo
How it was run: (§1)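 Male cynomolgus monkeys (3–5 kg) salt-depleted with furosemide 5 mg/kg po on days 7 and 1 plus a low-salt diet. Fasted, pentobarbital anesthesia. Intraduodenal dose of 10 mg/kg as HCl salt solution. Portal and systemic plasma drug levels measured by bioassay. Bioavailability = dose-normalized AUCid/AUCiv ×100 (trapezoidal integration; iv fit biexponential), mean ± SEM.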

[2] = molecular target: T1, Cathepsin G (Homo sapiens) (UniProt P08311); test: Inhibitory activity against human cathepsin G at a concentration of 1 x 10e-5 M
T1 sequence (whole entry): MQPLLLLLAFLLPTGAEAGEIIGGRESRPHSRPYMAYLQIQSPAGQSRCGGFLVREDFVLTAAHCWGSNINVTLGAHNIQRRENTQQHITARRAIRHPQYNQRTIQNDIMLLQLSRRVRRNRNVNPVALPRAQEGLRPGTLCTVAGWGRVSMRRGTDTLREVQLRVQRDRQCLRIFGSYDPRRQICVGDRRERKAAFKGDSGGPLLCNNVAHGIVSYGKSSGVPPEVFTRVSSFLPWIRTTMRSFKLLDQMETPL
How it was run: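 Human leukocyte cathepsin G, assayed with N-succinyl-Ala-Ala-Pro-Phe-4-nitroanilide substrate.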

[3] = Partition coefficient (logD7.4); conditions: octanol/water, pH 7.4
[4] = Bioavailability in ferret; conditions: in vivo
[5] = molecular target: T2, Gastricsin (Homo sapiens) (UniProt P20142); test: Inhibitory activity against human Gastricsin at a concentration of 1 x 10e-5 M
T2 sequence (whole entry): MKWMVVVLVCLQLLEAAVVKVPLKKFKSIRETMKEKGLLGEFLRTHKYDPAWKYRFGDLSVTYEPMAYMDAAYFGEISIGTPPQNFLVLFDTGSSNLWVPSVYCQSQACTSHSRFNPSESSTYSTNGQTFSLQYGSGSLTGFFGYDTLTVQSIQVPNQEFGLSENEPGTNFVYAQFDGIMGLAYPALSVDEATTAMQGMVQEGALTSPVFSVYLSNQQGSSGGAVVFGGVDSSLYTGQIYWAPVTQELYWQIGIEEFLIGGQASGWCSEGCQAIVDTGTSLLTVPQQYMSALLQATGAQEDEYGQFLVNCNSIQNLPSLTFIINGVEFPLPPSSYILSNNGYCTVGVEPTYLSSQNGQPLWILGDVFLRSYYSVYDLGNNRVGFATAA

[6] = test system: Mustela putorius furo; test: (§2) Average area under curve value dosed at 10 mg/kg, id in ferrets.; assay type: ADME, organism-based; set-up: dose 10 mg/kg, route intraduodenal; conditions: ferret, in vivo, other
How it was run: (§3)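 Fasted male Fitch ferrets (0.4–1.2 kg) under Inactin anesthesia (100–120 mg/kg ip), catheterized in carotid artery, jugular vein, portal vein and trachea. Single 10 mg/kg intraduodenal dose of HCl salt solution. 6 portal and 7 arterial samples taken over 180 min. Plasma drug measured by renin-inhibition bioassay with serial dilution and acetonitrile precipitation. AUC by trapezoidal integration; peak is the mean of each animal's maximum.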

[7] = molecular target: T3, Cathepsin D (Bos taurus) (UniProt P80209); test: Inhibitory activity against bovine cathepsin D at a concentration of 1 x 10e-5 M
T3 sequence (whole entry): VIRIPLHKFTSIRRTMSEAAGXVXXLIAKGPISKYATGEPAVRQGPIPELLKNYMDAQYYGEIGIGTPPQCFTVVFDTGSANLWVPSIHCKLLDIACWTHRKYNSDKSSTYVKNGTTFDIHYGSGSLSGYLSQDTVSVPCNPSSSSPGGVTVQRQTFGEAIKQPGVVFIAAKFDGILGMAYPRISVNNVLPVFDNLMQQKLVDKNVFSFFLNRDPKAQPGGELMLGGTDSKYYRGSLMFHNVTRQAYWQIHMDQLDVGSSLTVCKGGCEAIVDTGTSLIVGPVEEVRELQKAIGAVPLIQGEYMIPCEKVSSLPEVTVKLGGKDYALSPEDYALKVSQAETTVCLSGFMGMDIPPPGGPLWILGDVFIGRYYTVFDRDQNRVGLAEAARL

[8] = molecular target: Cathepsin D (Homo sapiens) (UniProt P07339); test: Inhibitory activity against human cathepsin D at a concentration of 1 x 10e-5 M
Sequence of Cathepsin D (Homo sapiens) (P07339 65-162 limits assumed): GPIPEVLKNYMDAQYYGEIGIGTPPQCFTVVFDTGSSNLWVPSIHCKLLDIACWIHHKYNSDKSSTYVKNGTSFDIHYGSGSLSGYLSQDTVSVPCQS
Sequence of Cathepsin D (Homo sapiens) (P07339 169-412 limits assumed): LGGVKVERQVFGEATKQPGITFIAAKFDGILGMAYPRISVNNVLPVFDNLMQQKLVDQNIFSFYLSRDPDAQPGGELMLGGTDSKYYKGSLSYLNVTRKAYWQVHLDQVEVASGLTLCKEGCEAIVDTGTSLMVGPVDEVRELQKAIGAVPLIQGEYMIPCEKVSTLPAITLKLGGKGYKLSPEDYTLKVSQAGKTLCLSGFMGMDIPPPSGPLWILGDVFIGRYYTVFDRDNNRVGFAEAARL
How it was run: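 Human spleen cathepsin D, purified by hemoglobin affinity chromatography and assayed with hemoglobin substrate.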

[9] = Average peak plasma drug concentration after id dose of 10 mg/kg in ferrets(Plasma samples collected from arterial blood).; conditions: ferret, plasma (from arterial blood)
[10] = molecular target: T4, Renin (Homo sapiens, UniProt P00797); test: In vitro activity against human renin (pH 6.0)
T4 sequence (P00797 whole entry): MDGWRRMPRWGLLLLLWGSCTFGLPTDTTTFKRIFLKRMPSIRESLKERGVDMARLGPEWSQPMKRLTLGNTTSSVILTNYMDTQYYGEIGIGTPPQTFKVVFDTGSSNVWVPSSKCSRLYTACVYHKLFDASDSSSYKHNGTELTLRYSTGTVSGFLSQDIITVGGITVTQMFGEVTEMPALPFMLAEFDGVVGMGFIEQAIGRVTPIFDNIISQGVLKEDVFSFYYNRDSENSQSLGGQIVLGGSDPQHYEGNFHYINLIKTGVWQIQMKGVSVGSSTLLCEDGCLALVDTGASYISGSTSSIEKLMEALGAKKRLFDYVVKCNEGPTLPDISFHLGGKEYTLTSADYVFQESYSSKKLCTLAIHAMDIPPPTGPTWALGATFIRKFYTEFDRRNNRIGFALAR

[11] = (§4) Average peak plasma drug concentration after id dose of 10 mg/kg in ferrets(Plasma samples collected from portal blood).; conditions: ferret, plasma (from portal blood)
[12] = molecular target: Pepsin A (Sus scrofa) (UniProt P00791); test: Inhibitory activity against porcine pepsin at a concentration of 1 x 10e-5 M
Sequence of Pepsin A (Sus scrofa) (P00791 60-385 limits assumed): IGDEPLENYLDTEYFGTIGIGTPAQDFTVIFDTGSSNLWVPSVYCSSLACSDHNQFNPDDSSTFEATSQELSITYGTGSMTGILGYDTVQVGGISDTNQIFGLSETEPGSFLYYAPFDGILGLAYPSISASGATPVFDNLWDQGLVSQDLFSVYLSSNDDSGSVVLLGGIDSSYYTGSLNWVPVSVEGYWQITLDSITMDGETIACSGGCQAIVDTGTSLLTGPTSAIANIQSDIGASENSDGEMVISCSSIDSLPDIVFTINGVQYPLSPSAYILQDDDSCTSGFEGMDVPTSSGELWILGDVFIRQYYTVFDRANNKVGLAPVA

[13] = Partition coefficient (logD6.5); conditions: octanol/water, pH 6.5
[14] = test system: Mustela putorius furo; test: Average area under curve value dosed at 0.3 mg/kg, iv in ferrets.; conditions: ferret, in vivo
[15] = molecular target: T4, Renin; assay type: cell-free, Plasma
[16] = Average peak plasma drug concentration after iv dose of 0.3 mg/kg in ferrets.; conditions: ferret, plasma
[17] = Inhibitory activity against monkey plasma at pH 7.4; conditions: Cercopithecidae
[18] = Bioavailability in monkey (dose 10 mg/kg i.d.); assay type: ADME, organism-based; conditions: primates, in vivo; how it was run: as §1
[19] = test system: Mustela putorius furo; test: as §2; conditions: ferret, in vivo, other
[20] = as §4; assay type: ADME, organism-based, Mustela putorius furo; set-up: dose 10 mg/kg, route intraduodenal; conditions: ferret, read-out: Average peak Concn; how it was run: as §3

Row | Structure (SMILES) | logD [3] | bioavailability [4] | Cmax [9] | Cmax [11] | logD [13] | Average AUC [14] | IC50 [15] | Cmax [16] | bioavailability [18] | further results
1 | CCCC[C@H](O[C@@H](Cc1ccccc1)C(=O)N1CCC(OCOC)CC1)C(=O)N[C@@H](CC1CCCCC1)[C@@H](O)C[C@H](C(=O)NCCCN1CCOCC1)C(C)C | 4.3 | 28% | 4830 ng/mL | 6010 ng/mL | 3.3 | 588 ng·h/mL | 2.8 nM | 2110 ng/mL | – | bioavailability ([1]; primates): 16%; inhibition [2]: 0%; inhibition [5]: 11%; Avg AUC, [6]: 391 µg/min/mL; inhibition [7]: 3%; inhibition [8]: 6%; IC50 [10]: 2.4 nM; inhibition [12]: 13%; IC50 [17]: 1.5 nM
2 | CCCCNC(=O)[C@@H](C[C@H](O)[C@H](CC1CCCCC1)NC(=O)[C@H](CCCC)O[C@@H](Cc1ccccc1)C(=O)N1CCC(OCOC)CC1)C(C)C | 4.7 | – | – | – | 4.7 | – | – | – | 2.5% | –
3 | CCCC[C@H](O[C@@H](Cc1ccccc1)C(=O)N1CCC(OCOC)CC1)C(=O)N[C@@H](CC1CCCCC1)[C@@H](O)C[C@H](NC(=O)OCCN1CCOCC1)C(C)C | 3.7 | 70% | 2840 ng/mL | 5010 ng/mL | 3.6 | 258 ng·h/mL | 7.5 nM | 920 ng/mL | – | Avg AUC, [6]: 363 µg/min/mL
4 | CCCC[C@H](N[C@@H](Cc1ccccc1)C(=O)N1CCC(OCOC)CC1)C(=O)N[C@@H](CC1CCCCC1)[C@@H](O)[C@@H](O)CC(C)C | – | – | – | – | – | – | – | – | 2.9% | –
5 | CCCC[C@H](O[C@@H](Cc1ccccc1)C(=O)N1CCC(OCOC)CC1)C(=O)N[C@@H](CC1CCCCC1)[C@@H](O)C[C@H](C(=O)NCCCn1ccnc1)C(C)C | 4 | 25% | 2790 ng/mL | – | 4 | 410 ng·h/mL | 3 nM | 3390 ng/mL | – | Average AUC [19]: 3380 ng·h/mL; Cmax [20]: 2420 ng/mL
6 | CCCC[C@H](N[C@@H](Cc1ccccc1)C(=O)N1CCC(OCOC)CC1)C(=O)N[C@@H](CC1CCCCC1)[C@@H](O)C[C@H](NC(=O)OCCN(C)C)C(C)C | 4.6 | 62% | 2070 ng/mL | 5250 ng/mL | 3.8 | 245 ng·h/mL | 12 nM | 930 ng/mL | – | IC50 [10]: 1.5 nM; Average AUC [19]: 5050 ng·h/mL
7 | CCCC[C@H](O[C@@H](Cc1ccccc1)C(=O)N1CCC(OCOC)CC1)C(=O)N[C@@H](CC1CCCCC1)[C@@H](O)[C@@H](O)CC(C)C | 4.8 | – | – | – | 4.8 | – | – | – | 2.5% | –
8 | COc1ccc(C[C@H](NC(=O)CC(C)(C)N)C(=O)N[C@@H](Cc2cnc[nH]2)C(=O)N[C@@H](CC2CCCCC2)[C@@H](O)[C@@H](O)CC(C)C)cc1 | – | – | – | – | – | – | – | – | – | bioavailability ([1]; cercopithecidae): 1.7%
